In BindingDB's records for doi:10.1021/jm0510629 (University of Houston, 2006) one finds IC50 data, which are given here for six compounds.

pIC50: −log10 of the molar value.

In experiment [1] the target is T1, Integrase (Human immunodeficiency virus 1, UniProt Q7ZJM1). As to the kind of experiment: Inhibition of strand transfer activity of HIV1 integrase. The procedure, abridged: (§1)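 Then 20 nM 5′-32P-labeled 21-mer oligonucleotide added for 1 h. Quenched with formamide loading dye. % inhibition from 19-mer (3′-processing) or strand transfer product fractions versus DNA-alone and DNA+IN controls. IC50 from log concentration versus % inhibition plot.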

Experiment [2] addresses T1, Integrase. As to the kind of experiment: Inhibition of 3'-processing activity of HIV1 integrase. The procedure, abridged:
as §1

T1 sequence (Q7ZJM1 whole entry): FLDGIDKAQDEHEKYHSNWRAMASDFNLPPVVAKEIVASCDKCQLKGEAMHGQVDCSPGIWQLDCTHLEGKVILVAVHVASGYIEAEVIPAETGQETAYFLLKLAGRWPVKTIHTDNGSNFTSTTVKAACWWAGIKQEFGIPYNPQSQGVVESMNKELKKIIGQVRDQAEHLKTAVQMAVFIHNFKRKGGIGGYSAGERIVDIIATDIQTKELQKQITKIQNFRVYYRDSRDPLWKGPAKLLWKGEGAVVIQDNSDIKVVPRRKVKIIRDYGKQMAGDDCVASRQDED

Regarding `COc1ccc(C2C(C(=O)c3ccccc3)C(=O)C(=O)N2CCCO)cc1OC` (configuration not stated) [4-benzoyl-5-(3,4-dimethoxyphenyl)-3-hydroxy-1-(3-hydroxypropyl)-1H-pyrrol-2(5H)-one], the pIC50 in experiment [1] and in experiment [2] was less than 4.00 each time.
In the case of `O=C1C(=O)N(CCCN2CCOCC2)C(c2ccccc2F)C1C(=O)c1ccc(F)cc1` (configuration not stated) [4-(4-fluorobenzoyl)-5-(2-fluorophenyl)-3-hydroxy-1-(3-morpholinopropyl)-1H-pyrrol-2(5H)-one], the pIC50 in experiment [1] and in experiment [2] was less than 3.00 each time.
Turning to `CN(C)CCCN1C(=O)C(=O)C(C(=O)c2cccs2)C1c1cccs1` (configuration not stated) [1-(3-(dimethylamino)propyl)-3-hydroxy-5-(thiophen-2-yl)-4-(thiophene-2-carbonyl)-1H-pyrrol-2(5H)-one], the pIC50 in experiment [1] and in experiment [2] was less than 4.00 in each case.
In the case of `Cc1ccc(C(=O)C2C(=O)C(=O)N(CCN(C)C)C2c2ccccc2F)cc1` (configuration not stated) [1-(2-(dimethylamino)ethyl)-5-(2-fluorophenyl)-3-hydroxy-4-(4-methylbenzoyl)-1H-pyrrol-2(5H)-one], the pIC50 in experiment [1] and in experiment [2] was less than 3.00 in each case.
As for `NCCCCCCNC(=O)c1c(O)c2ccccc2oc1=O` [N-(6-aminohexyl)-4-hydroxy-2-oxo-2H-chromene-3-carboxamide], the pIC50 in experiment [1] and in experiment [2] was less than 4.00 each time.
For `COc1ccc(C2C(C(=O)c3ccc(F)cc3)C(=O)C(=O)N2CCN(C)C)cc1OC` (configuration not stated) [5-(3,4-dimethoxyphenyl)-1-(2-(dimethylamino)ethyl)-4-(4-fluorobenzoyl)-3-hydroxy-1H-pyrrol-2(5H)-one], the pIC50 in experiment [1] and in experiment [2] was less than 3.00 throughout.
